# Where two headings read alike, the source gives them in different places.
# Assays:
# [1] = system: anti-folate resistant human leukemia cell lines; conditions: cited from earlier work
# [2] = system: solid murine and human tumors; conditions: tumors that did not respond to methotrexate; cited from earlier work
# [3] = target: recombinant human aminoimidazole carboxamide ribonucleotide transformylase (hAICAR Tfase) (Homo sapiens, UniProt P31939); test: hAICAR Tfase enzyme inhibition assay; assay type: biochemical
# Method in brief: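 Recombinant human enzyme; method otherwise follows earlier work. Reaction kinetics followed for 2 min after initiation. Ki obtained from Dixon plots.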
# [4] = system: CCRF-CEM human leukemia cell lines; test: Growth inhibition assay, CCRF-CEM; assay type: cell-based
# CCRF-CEM/FPGS^- = test: Growth inhibition assay, FPGS-deficient mutant cells; assay type: cell-based, human; conditions: read-out: CCRF-CEM/FPGS^- IC50, (−) T, (−) H
# [5] = system: CCRF-CEM human leukemia cell lines; conditions: read-out: IC50, cell-based growth inhibition; reported as low as; cited from earlier work
# [6] = alleviated by folic acid co-supplementation; cited from earlier work
# GAR Tfase = conditions: read-out: Ki, GAR Tfase; cited from earlier work
# CCRF-CEM/MTX = test: Growth inhibition assay, RFC-deficient mutant cells; assay type: cell-based, human; conditions: read-out: CCRF-CEM/MTX IC50, (−) T, (−) H
# [7] = read-out: Inhibition Ki, hAICAR Tfase, Dixon plots
# [8] = read-out: CCRF-CEM IC50, (+) T, (−) H, with thymidine, no hypoxanthine
# [9] = read-out: CCRF-CEM IC50, (−) T, (+) H, no thymidine, with hypoxanthine
# [10] = read-out: CCRF-CEM IC50, (−) T, (−) H, Table 1, no thymidine, no hypoxanthine
# [11] = read-out: CCRF-CEM IC50, (−) T, (−) H, Table 2, parent cell line
# recombinant human aminoimidazole carboxamide ribonucleotide transformylase (hAICAR Tfase), sequence (P31939 whole entry): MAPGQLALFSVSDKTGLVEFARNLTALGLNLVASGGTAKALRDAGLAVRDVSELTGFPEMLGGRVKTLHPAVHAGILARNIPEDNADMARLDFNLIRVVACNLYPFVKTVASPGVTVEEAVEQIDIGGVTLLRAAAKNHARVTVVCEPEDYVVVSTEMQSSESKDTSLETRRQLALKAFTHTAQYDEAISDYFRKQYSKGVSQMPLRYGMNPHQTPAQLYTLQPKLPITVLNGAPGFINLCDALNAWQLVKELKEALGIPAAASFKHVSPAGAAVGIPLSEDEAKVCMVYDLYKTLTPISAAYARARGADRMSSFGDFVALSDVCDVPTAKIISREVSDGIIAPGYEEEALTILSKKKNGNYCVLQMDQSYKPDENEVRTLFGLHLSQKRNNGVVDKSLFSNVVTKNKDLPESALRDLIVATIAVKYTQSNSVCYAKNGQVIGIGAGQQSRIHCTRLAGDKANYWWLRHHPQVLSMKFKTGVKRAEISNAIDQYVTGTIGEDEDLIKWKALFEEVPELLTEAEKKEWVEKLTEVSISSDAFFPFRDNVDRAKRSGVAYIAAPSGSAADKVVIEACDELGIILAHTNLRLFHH
Compound,"Ki [3, 7]","IC50 [4, 8]","IC50 [4, 9]","IC50 [4, 10]",IC50 (CCRF-CEM/FPGS^-; FPGS-deficient mutant),IC50 (CCRF-CEM/MTX),also measured
"COc1cc(NCc2ccc3nc(N)nc(N)c3c2C)cc(OC)c1OC [neutrexin (trimetrexate), trimetrexate]",–,–,–,–,–,–,Sensitivity of resistant cells with 90–99% loss of FPGS activity [1]: marked hypersensitivity
"Nc1nc2c(c(=O)[nH]1)CC(CCc1ccc(C(=O)N[C@@H](CCC(=O)O)C(=O)O)cc1)CN2 (stereo partly shown) [DDATHF, 5,10-dideaza-5,6,7,8-tetrahydrofolic acid]",–,–,–,–,–,–,In vivo antitumor effect [2]: effective in vivo against solid murine and human tumors
"Nc1nc2c(c(=O)[nH]1)C[C@@H](CCc1ccc(C(=O)N[C@@H](CCC(=O)O)C(=O)O)cc1)CN2 [3 Lometrexol, Lometrexol]",–,–,–,–,–,–,"Ki [3]: > 100000 nM; IC50 ([4]; Homo sapiens, CCRF-CEM, read-out: CCRF-CEM IC50, (−) T, (+) H): > 10000 nM; IC50 (CCRF-CEM/FPGS^-; Homo sapiens, CCRF-CEM): > 10000 nM; IC50 [5]: 2.9 nM; Adverse effect in patients [6]: some patients suffered cumulative myelosuppression"
"Nc1nc(N)c(CCCC(C(=O)C(F)(F)F)c2ccc(C(=O)N[C@@H](CCC(=O)O)C(=O)O)cc2)c(=O)[nH]1 (stereo partly shown) [compound 5, 10-CF3CO-DDACTHF]",> 100000 nM,17 nM,> 10000 nM,16 nM,> 10000 nM,–,Ki (GAR Tfase): 15 nM
Nc1nc(N)c(CCCCc2ccc(C(=O)NC(CCC(=O)O)C(=O)O)cc2)c(=O)[nH]1 (stereo not shown) [DDACTHF],20000 nM,3600 nM,> 10000 nM,2700 nM,> 10000 nM,> 100000 nM,"IC50 [4, 11]: 2700 nM"
"CS[C@@H](CCCc1c(N)nc(N)[nH]c1=O)c1ccc(C(=O)NC(CCC(=O)O)C(=O)O)cc1 (stereo partly drawn) [10S-7, 10S-methylthio-DDACTHF]",> 100000 nM,70 nM,> 10000 nM,50 nM,5000 nM,60 nM,"IC50 [4, 11]: 60 nM"
"CS[C@H](CCCc1c(N)nc(N)[nH]c1=O)c1ccc(C(=O)NC(CCC(=O)O)C(=O)O)cc1 (stereo partly drawn) [10R-8, 10R-methylthio-DDACTHF]",> 100000 nM,80 nM,> 10000 nM,80 nM,–,70 nM,"IC50 ([4]; read-out: IC50, CCRF-CEM growth inhibition): 80 nM"
"Nc1nc2ccc(CC(C=O)c3ccc(C(=O)N[C@@H](CCC(=O)O)C(=O)O)cc3)cc2c(=O)[nH]1 (stereo partly shown) [compound 4, 10-formyl-TDAF]",–,–,–,–,–,–,Ki (GAR Tfase): 260 nM
